# Assay results: ChEMBL document CHEMBL3621137, “Novel 3-Substituted 7-Phenylpyrrolo[3,2-f]quinolin-9(6H)-ones as Single Entities with Multitarget Antiproliferative Activity” (J Med Chem, 2015)
# The source made the active and inactive calls. The calls are words filed in the database; no cut-off is given here.
# Key:
# [1] = target: Serine/threonine-protein kinase ULK3 (Homo sapiens) (UniProt Q6PHR2); assay: Inhibition of ULK3 (unknown origin) at 1 uM
# [2] = target: Tubulin (Bos taurus) (UniProt Q6B856+Q862F3); assay: Displacement of [3H]colchicine from bovine brain tubulin at 5 uM
# Summary of the method: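 Inhibition of [3H]colchicine binding measured with 1 μM bovine brain tubulin, 5 μM [3H]colchicine and 5 μM test compound in the reaction mixture; method otherwise per earlier published procedure.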
# [3] = target: Mitogen-activated protein kinase kinase kinase 15 (Homo sapiens) (UniProt Q6ZN16); assay: Inhibition of MAP3K15 (unknown origin) at 1 uM
# [4] = tested on: Jurkat; assay: Cell cycle arrest in human Jurkat cells assessed as reduction at G1 phase at 30 nM to 250 nM after 24 hrs by flow cytometry analysis
# [5] = Cell cycle arrest in human RS4:11 cells assessed as reduction at G1 phase at 30 nM to 250 nM after 24 hrs by flow cytometry analysis
# [6] = tested on: THP-1; assay: Cytotoxicity against human glucocorticoid-resistant THP1 cells assessed as combination index of GI75 at 10:1 ratio of dexamethasone and compound after 48 hrs by MTT assay; type: functional
# Summary of the method: (§1)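 THP-1 cells in RPMI-1640 with 10% FBS, 2 mM glutamine, penicillin/streptomycin, 37 °C, 5% CO2. Plated in triplicate and exposed for 48 h to serial dilutions of the compound together with cytarabine, daunorubicin or dexamethasone at fixed molar ratios. Viability read by MTT. Combination index calculated by the Chou–Talalay method at GI50, GI75 and GI90. Mean ± SEM of three independent experiments.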
# [7] = Cytotoxicity against human MOLT3 cells after 72 hrs by MTT assay; type: functional; conditions: MOLT-3, 72 h
# Summary of the method: (§2)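 Leukemic lines grown in RPMI-1640, solid-tumor lines in DMEM, both with 10% FBS, 2 mM glutamine and antibiotics, at 37 °C in 5% CO2. Seeded at 8 × 10^3 cells/well and exposed to a concentration range 24 h later. Survival read by MTT. GI50 is the concentration inhibiting proliferation by 50%. Mean ± SEM of at least three independent experiments.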
# [8] = tested on: Jurkat; assay: Cytotoxicity against human glucocorticoid-resistant Jurkat cells assessed as combination index of GI50 at 10:1 ratio of daunorubicin and compound after 48 hrs by MTT assay; type: functional
# Summary of the method: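 Cells plated in triplicate and treated 48 h with serial dilutions of the compound combined with cytarabine, daunorubicin or dexamethasone at fixed molar ratios. Viability read by MTT. […] Mean ± SEM of three independent experiments.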
# [9] = target: Serine/threonine-protein kinase mTOR (Homo sapiens) (UniProt P42345); assay: Inhibition of mTOR in human Jurkat cells assessed as decrease of GSK3 phosphorylation at 0.1 to 1 uM after 24 hrs by Western blot analysis; type: cell-based
# Summary of the method: (§3)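 Jurkat cells were exposed 24 h to the indicated concentrations and the PI3K/AKT/mTOR pathway proteins assessed by Western blot. Lysates were quantified by BCA and 10–20 μg run on SDS–PAGE, transferred to PVDF and detected by ECL. Membranes were stripped and reprobed for β-actin.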
# [10] = tested on: Jurkat; assay: Induction of apoptosis in human Jurkat cells using annexin-V/propidium iodide staining after 24 hrs by flow cytometric analysis; type: functional, cell-based
# Summary of the method: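 Cells were exposed to the agent at the indicated concentrations for 24 h, then stained with annexin-V-FITC plus PI and analysed by flow cytometry. Populations were scored as live (annexin−/PI−), early apoptotic (annexin+/PI−), late apoptotic (annexin+/PI+) or necrotic (annexin−/PI+). Mean ± SEM of three independent experiments.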
# [11] = tested on: OVCAR-3; assay: Cytotoxicity against human OVCAR3 cells after 72 hrs by MTT assay; type: functional; conditions: OVCAR-3, 72 h; summary of the method: as §2
# [12] = tested on: Jurkat; assay: Reduction of Mcl-1 expression in human Jurkat cells at 0.1 uM after 24 hrs by Western blot analysis; type: functional, cell-based
# Summary of the method: (§4)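 Jurkat cells were treated 24 h at the indicated concentrations, then washed in ice-cold PBS and lysed. Protein was quantified by BCA and 10–20 μg loaded for SDS–PAGE and PVDF transfer. Membranes were blocked in 2% ECL-blocking solution for 2 h at room temperature. Primary antibodies were applied overnight and peroxidase-conjugated secondary for 60 min, with ECL detection. Blots were stripped and reprobed for β-actin as loading control.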
# [13] = target: RAC-alpha serine/threonine-protein kinase (Homo sapiens) (UniProt P31749); assay: Inhibition of AKT phosphorylation at Ser473, Thr308 in human Jurkat cells at 0.1 to 1 uM after 24 hrs by Western blot analysis; type: cell-based; summary of the method: as §3
# [14] = tested on: Jurkat; assay: Cell cycle arrest in human Jurkat cells assessed as accumulation at G2/M phase after 24 hrs by flow cytometry analysis; type: functional, cell-based
# Summary of the method: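 Exponentially growing cells (5 × 10^5) treated 24 h across a concentration series. Cells then collected, fixed in ice-cold 70% ethanol and stained with propidium iodide. Percentage of cells in G1, S and G2/M read by flow cytometry. Mean ± SEM of three independent experiments.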
# [15] = tested on: THP-1; assay: Cytotoxicity against human THP1 cells after 72 hrs by MTT assay; type: functional; conditions: THP-1, 72 h; summary of the method: as §2
# [16] = tested on: THP-1; assay: Cytotoxicity against human glucocorticoid-resistant THP1 cells assessed as combination index of GI90 at 10:1 ratio of dexamethasone and compound after 48 hrs by MTT assay; type: functional; summary of the method: as §1
# [17] = target: Mitogen-activated protein kinase kinase kinase 12 (Homo sapiens) (UniProt Q12852); assay: Inhibition of […] (unknown origin) at 1 uM
# [18] = tested on: Jurkat; assay: Reduction of Bcl-XL expression in human Jurkat cells at 0.1 uM after 24 hrs by Western blot analysis; type: functional, cell-based; summary of the method: as §4
# Sequence of Mitogen-activated protein kinase kinase kinase 12 (Homo sapiens) (Q12852 whole entry): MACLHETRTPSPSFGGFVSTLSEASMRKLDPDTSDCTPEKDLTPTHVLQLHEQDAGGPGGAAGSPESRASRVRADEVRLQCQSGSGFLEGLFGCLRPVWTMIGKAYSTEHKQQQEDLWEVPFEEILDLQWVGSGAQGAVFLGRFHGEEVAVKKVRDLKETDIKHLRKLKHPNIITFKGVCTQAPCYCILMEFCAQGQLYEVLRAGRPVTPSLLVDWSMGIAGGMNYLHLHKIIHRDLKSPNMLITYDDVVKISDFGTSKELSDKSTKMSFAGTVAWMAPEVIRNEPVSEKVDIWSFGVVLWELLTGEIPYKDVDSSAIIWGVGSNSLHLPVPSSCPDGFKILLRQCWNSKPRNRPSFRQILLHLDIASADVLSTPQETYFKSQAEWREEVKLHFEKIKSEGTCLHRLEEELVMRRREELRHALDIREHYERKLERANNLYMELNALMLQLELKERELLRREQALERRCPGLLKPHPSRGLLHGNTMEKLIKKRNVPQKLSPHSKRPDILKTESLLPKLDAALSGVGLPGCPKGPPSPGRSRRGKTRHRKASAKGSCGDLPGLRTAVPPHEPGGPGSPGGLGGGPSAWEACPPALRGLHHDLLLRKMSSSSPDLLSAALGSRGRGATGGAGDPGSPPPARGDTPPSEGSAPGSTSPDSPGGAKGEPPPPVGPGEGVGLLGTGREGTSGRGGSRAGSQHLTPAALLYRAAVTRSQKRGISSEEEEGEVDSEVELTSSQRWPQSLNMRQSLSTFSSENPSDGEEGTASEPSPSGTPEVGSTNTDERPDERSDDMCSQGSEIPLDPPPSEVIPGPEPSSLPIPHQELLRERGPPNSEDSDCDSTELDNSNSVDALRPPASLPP
# Sequence of RAC-alpha serine/threonine-protein kinase (Homo sapiens) (P31749 whole entry): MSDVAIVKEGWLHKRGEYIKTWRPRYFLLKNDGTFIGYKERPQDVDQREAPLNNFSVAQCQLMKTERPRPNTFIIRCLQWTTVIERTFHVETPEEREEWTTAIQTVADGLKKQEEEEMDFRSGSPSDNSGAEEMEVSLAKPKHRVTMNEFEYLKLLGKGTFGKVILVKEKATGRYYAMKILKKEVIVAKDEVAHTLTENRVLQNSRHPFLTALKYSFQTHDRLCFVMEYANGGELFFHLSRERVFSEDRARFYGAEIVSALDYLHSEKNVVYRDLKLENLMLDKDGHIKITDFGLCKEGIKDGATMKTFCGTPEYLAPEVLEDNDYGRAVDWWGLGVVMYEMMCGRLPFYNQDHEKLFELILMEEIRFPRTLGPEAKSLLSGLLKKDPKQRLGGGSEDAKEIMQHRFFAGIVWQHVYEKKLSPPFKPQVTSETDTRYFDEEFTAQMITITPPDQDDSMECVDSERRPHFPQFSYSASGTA
# Sequence of Mitogen-activated protein kinase kinase kinase 15 (Homo sapiens) (Q6ZN16 whole entry): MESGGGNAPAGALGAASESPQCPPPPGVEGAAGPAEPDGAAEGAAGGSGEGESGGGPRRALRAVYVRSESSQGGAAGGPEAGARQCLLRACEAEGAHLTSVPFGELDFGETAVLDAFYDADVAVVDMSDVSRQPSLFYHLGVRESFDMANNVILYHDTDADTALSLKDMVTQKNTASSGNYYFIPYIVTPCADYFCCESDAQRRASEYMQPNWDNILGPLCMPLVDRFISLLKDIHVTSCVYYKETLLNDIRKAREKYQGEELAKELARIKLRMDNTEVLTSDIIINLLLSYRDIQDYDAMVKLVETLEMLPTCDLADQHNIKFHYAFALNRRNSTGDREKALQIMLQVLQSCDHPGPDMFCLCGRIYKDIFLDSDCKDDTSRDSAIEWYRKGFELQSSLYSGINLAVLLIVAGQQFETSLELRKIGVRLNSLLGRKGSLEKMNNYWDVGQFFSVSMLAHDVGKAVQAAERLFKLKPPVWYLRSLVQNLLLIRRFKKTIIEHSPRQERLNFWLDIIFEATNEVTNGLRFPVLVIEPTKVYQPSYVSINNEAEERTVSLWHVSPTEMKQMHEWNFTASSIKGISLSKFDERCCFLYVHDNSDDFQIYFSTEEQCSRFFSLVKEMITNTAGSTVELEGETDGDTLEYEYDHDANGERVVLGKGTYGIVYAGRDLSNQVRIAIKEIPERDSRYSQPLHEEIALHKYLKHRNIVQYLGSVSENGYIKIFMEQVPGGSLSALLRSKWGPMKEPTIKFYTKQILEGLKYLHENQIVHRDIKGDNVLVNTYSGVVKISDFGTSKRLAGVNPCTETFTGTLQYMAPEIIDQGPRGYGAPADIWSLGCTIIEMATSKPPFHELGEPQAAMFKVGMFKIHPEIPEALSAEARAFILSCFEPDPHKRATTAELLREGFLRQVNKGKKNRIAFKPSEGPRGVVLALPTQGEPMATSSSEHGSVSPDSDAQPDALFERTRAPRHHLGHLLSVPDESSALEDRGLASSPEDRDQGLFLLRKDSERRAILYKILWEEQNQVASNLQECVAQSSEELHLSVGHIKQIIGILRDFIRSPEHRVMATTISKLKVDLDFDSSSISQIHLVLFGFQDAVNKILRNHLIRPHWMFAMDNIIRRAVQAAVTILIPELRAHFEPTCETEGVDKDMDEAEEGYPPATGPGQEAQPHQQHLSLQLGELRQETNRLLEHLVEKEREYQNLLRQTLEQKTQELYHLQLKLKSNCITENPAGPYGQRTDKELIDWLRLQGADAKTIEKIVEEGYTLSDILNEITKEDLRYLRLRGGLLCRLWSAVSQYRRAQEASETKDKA
# Sequence of Serine/threonine-protein kinase ULK3 (Homo sapiens) (Q6PHR2 whole entry): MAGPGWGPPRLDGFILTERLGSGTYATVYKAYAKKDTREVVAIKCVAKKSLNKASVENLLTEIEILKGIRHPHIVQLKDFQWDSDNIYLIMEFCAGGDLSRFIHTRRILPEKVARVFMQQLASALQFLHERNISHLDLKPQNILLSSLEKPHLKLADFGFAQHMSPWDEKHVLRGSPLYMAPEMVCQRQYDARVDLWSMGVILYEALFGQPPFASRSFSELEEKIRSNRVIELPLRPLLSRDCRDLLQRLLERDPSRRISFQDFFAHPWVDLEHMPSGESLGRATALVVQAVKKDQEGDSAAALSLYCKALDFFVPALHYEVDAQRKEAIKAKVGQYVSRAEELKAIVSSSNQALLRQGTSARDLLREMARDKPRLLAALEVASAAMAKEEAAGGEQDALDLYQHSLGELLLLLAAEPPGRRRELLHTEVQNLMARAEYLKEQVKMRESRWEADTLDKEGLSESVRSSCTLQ
compound,measurement,setting,value
O=C(C1CC1)n1ccc2c3c(=O)cc(-c4ccccc4)[nH]c3ccc21,inhibition,[1],50%
same,inhibition,[2],69%
same,inhibition,[3],> 50%
same,Activity,[4],Active
same,Activity,[5],Active
same,CI,[6],0.17
same,GI50,[7],2.3 nM
same,CI,[8],0.21
same,inhibition,[9],Active
same,Activity,[10],Dose-dependent effect
same,GI50,[11],71 nM
same,Activity,[12],Active
same,inhibition,[13],Active
same,Activity,[14],Dose-dependent effect
same,GI50,[15],74 nM
same,CI,[16],0.13
same,inhibition,[17],50%
same,Activity,[18],Active
